Results from ChEMBL document CHEMBL1125484, “Nonpeptide angiotensin II receptor antagonists: synthetic and computational chemistry of N-[[4-[2-(2H-tetrazol-5-yl)-1-cycloalken-1-yl]phenyl]methyl]imidazole derivatives and their in vitro activity” (J Med Chem, 1992).

Legend:
Oryctolagus cuniculus = species on record: Oryctolagus cuniculus; assay: pA2 value was determined by the compound's ability to antagonize the AII-induced contraction of rabbit aorta rings.; type: functional; conditions: read-out: pA2 (converted)
How it was run: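 Thoracic aorta rings (3 mm) from New Zealand white rabbits were held in 37 °C physiological salt solution aerated with 95% O2/5% CO2, and isometric tension was recorded. A cumulative AII curve (10^-10 to 10^-7 M) was run, the tissue washed, and the compound added in DMSO for 30 min before the AII curve was repeated. Responses were expressed as % of control maximum, with EC50s from four-parameter logistic fits.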

[1] = Partition coefficient (logP); type: physicochemical; conditions: octanol/water
[2] = target: T1, Type-1 angiotensin II receptor B (Rattus norvegicus, UniProt P29089); assay: Concentration required to inhibit binding of radioligand [125I]AII to angiotensin II receptor, type 1 in rat adrenal glomerulosa tissue
T1 sequence (P29089 whole entry): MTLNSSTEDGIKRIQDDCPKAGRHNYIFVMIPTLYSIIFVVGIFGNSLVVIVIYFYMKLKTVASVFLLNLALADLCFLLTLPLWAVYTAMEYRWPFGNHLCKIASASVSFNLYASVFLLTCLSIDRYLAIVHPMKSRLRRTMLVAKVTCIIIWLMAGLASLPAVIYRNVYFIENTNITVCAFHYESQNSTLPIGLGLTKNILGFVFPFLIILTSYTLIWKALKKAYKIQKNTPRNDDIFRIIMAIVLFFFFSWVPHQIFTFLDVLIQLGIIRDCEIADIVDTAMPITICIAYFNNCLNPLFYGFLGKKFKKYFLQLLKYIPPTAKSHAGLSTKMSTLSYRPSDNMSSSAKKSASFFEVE
How it was run: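 Buffer was 50 mM Tris, 120 mM NaCl, 5 mM MgCl2, 1 mM DTT and 0.05% BSA, with 8–15 μg protein. Antagonists were tested at 10 nM–100 μM, and nonspecific binding was defined with 0.1 μM [Sar1,Ile8]AII. Bound ligand was filtered and gamma-counted in triplicate. IC50 was taken from the linear portion of the displacement curve.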

Question: What does the source list for `CCCCc1nc(Cl)c(CO)n1Cc1ccc(C2=C(c3nnn[nH]3)CCCC2)cc1`?
Answer: Kb (Oryctolagus cuniculus): 129 nM; logP [1]: 4.34

Question: For `CCCCc1nc(Cl)c(C(=O)O)n1Cc1ccc(C2=C(c3nn[nH]n3)CCCCC2)cc1`, which IC50 [2] is on record?
Answer: 390 nM

Question: What about the Kb (Oryctolagus cuniculus) of the same molecule?
Answer: 12 nM

Question: And the logP [1]?
Answer: 5.37

Question: For `CCCCc1nc(Cl)c(CO)n1Cc1ccc(C2=C(c3nn[nH]n3)CCCCC2)cc1`, which IC50 [2] is on record?
Answer: 2800 nM

Question: And the Kb (Oryctolagus cuniculus)?
Answer: 468 nM

Question: And the logP [1]?
Answer: 4.9

Question: Which IC50 [2] does the source give for `CCCCc1nc(Cl)c(C(=O)O)n1Cc1ccc(C2=C(c3nn[nH]n3)CCCC2)cc1` here?
Answer: 400 nM

Question: And the Kb (Oryctolagus cuniculus)?
Answer: 4.07 nM

Question: And the logP [1]?
Answer: 4.81

Question: For `CCCCc1nc(Cl)c(C(=O)O)n1Cc1ccc(C2=C(c3nnn[nH]3)CCC2)cc1`, which IC50 [2] is on record?
Answer: 310 nM

Question: And the Kb (Oryctolagus cuniculus)?
Answer: 14.5 nM

Question: What about the logP [1] of the same molecule?
Answer: 4.25

Question: What does the source list for `CCCCc1nc(Cl)c(CO)n1Cc1ccc(C2=C(c3nnn[nH]3)CCC2)cc1`?
Answer: IC50 [2]: 3500 nM; Kb (Oryctolagus cuniculus): 355 nM; logP [1]: 3.78

Question: What does the source list for `CCCCc1nc(Cl)c(C(=O)O)n1Cc1ccc(-c2ccccc2-c2nn[nH]n2)cc1` [CARBOXYLIC ACID METABOLITE]?
Answer: Kb (Oryctolagus cuniculus): 0.234 nM; logP [1]: 4.92

Question: For `CCCCc1nc(Cl)c(CO)n1Cc1ccc(-c2ccccc2-c2nnn[nH]2)cc1` [LOSARTAN], which Kb (Oryctolagus cuniculus) is on record?
Answer: 3.8 nM

Question: And the logP [1]?
Answer: 4.45
